In ChEMBL document CHEMBL4422629, “Discovery of an Orally Bioavailable and Central Nervous System (CNS) Penetrant mGlu7 Negative Allosteric Modulator (NAM) in Vivo Tool Compound: N-(2-(1 H-1,2,4-triazol-1-yl)-5-(trifluoromethoxy)phenyl)-4-(cyclopropylmethoxy)-3-methoxybenzamide (VU6012962)” (J Med Chem, 2019):
Calls of active or inactive are those of the source. The rule behind the calls is not given here.

How the values were obtained:
[1] = biological target: Metabotropic glutamate receptor 7 (Rattus norvegicus, UniProt P35400); test: Negative allosteric modulation of rat mGlu7 receptor expressed in HEK cells harboring Ga15 assessed as reduction in L-AP4-induced calcium flux preincubated for 142 secs followed by agonist addition and measured after 120 secs by Fluo-4-AM-dye based fluorescence assay; format: functional, cell-based
[2] = Unbound fraction in Sprague-Dawley rat brain at 0.2 to 0.25 mg/kg, iv via cassette dosing measured up to 24 hrs post dose by LC/MS/MS analysis; format: ADME, organism-based
[3] = Fraction unbound in Sprague-Dawley rat plasma at 0.2 to 0.25 mg/kg, iv via cassette dosing measured up to 24 hrs post dose by LC/MS/MS analysis; format: ADME, organism-based; conditions: for fraction unbound at 24 h: Sprague-Dawley, plasma
[4] = Unbound brain-to-plasma concentration ratio in Sprague-Dawley rat brain at 0.2 to 0.25 mg/kg, iv via cassette dosing measured up to 24 hrs post dose by LC/MS/MS analysis; format: ADME, organism-based
Procedure, shortened: (§1)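 Rat IV cassette study of plasma:brain levels. Brain Kp taken as total brain:plasma; Kp,uu corrected with the rat brain homogenate unbound fraction.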

[5] = Fraction unbound in mouse plasma at 0.2 to 0.25 mg/kg, iv via cassette dosing measured up to 24 hrs post dose by LC/MS/MS analysis; format: ADME, organism-based
[6] = Unbound brain concentration in Sprague-Dawley rat at 0.2 to 0.25 mg/kg, iv via cassette dosing measured up to 24 hrs post dose by LC/MS/MS analysis; format: ADME, organism-based; conditions: in vivo; procedure, shortened: as §1
[7] = biological target: Metabotropic glutamate receptor 4 (Homo sapiens, UniProt Q14833); test: Negative allosteric modulation of mGlu4 receptor (unknown origin)
[8] = biological target: Metabotropic glutamate receptor 3 (Homo sapiens, UniProt Q14832); test: Negative allosteric modulation of mGlu3 receptor (unknown origin)
[9] = Oral bioavailability in Sprague-Dawley rat at 10 mg/kg measured up to 24 hrs by LC-MS/MS analysis; format: ADME, organism-based; conditions: in vivo
Procedure, shortened: (§2)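 Rat discrete pharmacokinetics after iv and po (10 mg/kg) dosing, giving plasma clearance, Vss, half-life and oral bioavailability.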

[10] = Unbound brain to plasma concentration ratio in Sprague-Dawley rat at 30 mg/kg, ip measured at 1 hr post dose by LC/MS/MS analysis; format: ADME, organism-based
Procedure, shortened: (§3)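 Rat tissue distribution after a single 30 mg/kg ip dose, with compound measured in plasma, brain and CSF. Kp taken as tissue:plasma total ratio. Unbound levels used plasma protein binding and brain homogenate binding fractions.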

[11] = Total brain concentration in Sprague-Dawley rat at 0.2 to 0.25 mg/kg, iv via cassette dosing measured up to 24 hrs post dose by LC/MS/MS analysis; format: ADME, organism-based; conditions: read-out: Drug uptake; procedure, shortened: as §1
[12] = Total brain concentration in Sprague-Dawley rat at 30 mg/kg, ip measured at 1 hr post dose by LC/MS/MS analysis; format: ADME, organism-based; conditions: read-out: Drug uptake; procedure, shortened: as §3
[13] = tested on: Mus musculus; test: Anxiolytic-like activity in C57Bl/6J mouse assessed as suppression of marble burying activity at 3 mg/kg, ip administered 45 mins before habituation for 15 mins and measured following 30 mins interval by marble burying assay; format: functional, organism-based
Procedure, shortened: (§4)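 Mouse marble-burying assay, ip dosing of test agent or fluoxetine, counting marbles buried. Analysis by one-way ANOVA with Dunnett's post hoc test against vehicle, plus Grubb's outlier test.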

[14] = Brain to plasma permeability coefficient, Kp of the compound in Sprague-Dawley rat at 0.2 to 0.25 mg/kg, iv via cassette dosing measured up to 24 hrs post dose by LC/MS/MS analysis; format: ADME, organism-based; procedure, shortened: as §1
[15] = biological target: Metabotropic glutamate receptor 2 (Homo sapiens, UniProt Q14416); test: Negative allosteric modulation of mGlu2 receptor (unknown origin)
[16] = biological target: Metabotropic glutamate receptor 8 (Homo sapiens, UniProt O00222); test: Negative allosteric modulation of mGlu8 receptor (unknown origin)
[17] = Fraction unbound in Sprague-Dawley rat brain at 30 mg/kg, ip measured at 1 hr post dose by LC/MS/MS analysis; format: ADME, organism-based; conditions: in vivo
[18] = Total plasma concentration in Sprague-Dawley rat at 30 mg/kg, ip measured at 1 hr post dose by LC/MS/MS analysis; format: ADME, organism-based; procedure, shortened: as §3
[19] = biological target: Metabotropic glutamate receptor 6 (Homo sapiens, UniProt O15303); test: Negative allosteric modulation of mGlu6 receptor (unknown origin)
[20] = Brain to plasma permeability coefficient, Kp of the compound in Sprague-Dawley rat at 30 mg/kg, ip measured at 1 hr post dose by LC/MS/MS analysis; format: ADME, organism-based; procedure, shortened: as §3
[21] = Half life in Sprague-Dawley rat at 0.2 mg/kg, iv or 10 mg/kg, po measured up to 24 hrs by LC-MS/MS analysis; format: ADME, organism-based; conditions: in vivo; procedure, shortened: as §2
[22] = Fraction unbound in Sprague-Dawley rat plasma at 30 mg/kg, ip measured at 1 hr post dose by LC/MS/MS analysis; format: ADME, organism-based; conditions: in vivo
[23] = biological target: Metabotropic glutamate receptor 5 (Homo sapiens, UniProt P41594); test: Negative allosteric modulation of mGlu5 receptor (unknown origin)
[24] = Drug level in C57Bl/6J mouse cerebrospinal fluid at 3 mg/kg, ip measured at 1 hr post dose by LC/MS/MS analysis; format: ADME, organism-based; conditions: read-out: Drug uptake
Procedure, shortened: (§5)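 Mouse pharmacokinetic assessment at 3 mg/kg ip, sampled at the 1 h time point used in the behavioural tests.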

[25] = Plasma concentration in C57Bl/6J mouse at 3 mg/kg, ip measured at 1 hr post dose by LC/MS/MS analysis; format: ADME, organism-based; procedure, shortened: as §5
[26] = biological target: Metabotropic glutamate receptor 1 (Homo sapiens, UniProt Q13255); test: Negative allosteric modulation of mGlu1 receptor (unknown origin)
[27] = tested on: Mus musculus; test: Anxiolytic-like activity in C57Bl/6J mouse assessed as suppression of marble burying activity […], ip administered 45 mins before habituation for 15 mins and measured following 30 mins interval by marble burying assay; format: functional, organism-based; conditions: 3 mg/kg, in the assay text read “3 mg/kg” for “15 mg/kg”; procedure, shortened: as §4
[28] = tested on: Mus musculus; test: Anxiolytic-like activity in C57Bl/6J mouse assessed as increase in total time spent in the light side of the chamber at 3 mg/kg, ip measured during 10-min testing period; format: functional, organism-based
Procedure, shortened: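 Mouse light/dark box at 3 mg/kg ip, with fluoxetine 15 mg/kg ip as reference; read-out was total time in the light side. Analysis by one-way ANOVA with Dunnett's post hoc test against vehicle, plus Grubb's outlier test.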

[29] = Drug level in Sprague-Dawley rat cerebrospinal fluid at 30 mg/kg, ip measured at 1 hr post dose by LC/MS/MS analysis; format: ADME, organism-based; conditions: read-out: Drug uptake; procedure, shortened: as §3
[30] = tested on: Mus musculus; test: Reduction in locomotive activity in C57Bl/6J mouse assessed as reduction in total distance traveled in maze at 10 mg/kg, ip after 120 secs by elevated zero maze assay; format: ADME, organism-based; conditions: in vivo, 2 min
Procedure, shortened: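 Elevated zero maze in mice dosed intraperitoneally; locomotion read as total distance traveled. Analysis by one-way ANOVA with Bonferroni post hoc test between doses.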

[31] = Ratio of drug level in C57Bl/6J mouse cerebrospinal fluid at 3 mg/kg, ip measured at 1 hr post dose by LC/MS/MS analysis to negative allosteric modulation of rat mGlu7 receptor expressed in HEK cells harboring Ga15; format: ADME, organism-based; conditions: in vivo
[32] = biological target: 5-hydroxytryptamine receptor 2B (Homo sapiens) (UniProt P41595); test: Binding affinity to cloned human 5-HT2B expressed in CHO-K1 cell membranes by radioligand displacement assay
Procedure, shortened: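 Eurofins lead profiling panel of 68 GPCRs, ion channels and transporters, tested at 10 μM and read as percent activity.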

[33] = Fraction unbound in Sprague-Dawley rat brain at 0.2 to 0.25 mg/kg, iv via cassette dosing measured up to 24 hrs post dose by LC/MS/MS analysis; format: ADME, organism-based
[34] = tested on: Mus musculus; test: Anti-anxiety activity in ip dosed C57Bl/6J mouse assessed as increase in total time spent in open arms by elevated zero maze assay; format: functional; conditions: read-out: MED
Procedure, shortened: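 Mouse elevated zero maze after intraperitoneal dosing at several doses; read-out was total time in open arms. Analysis by one-way ANOVA with Bonferroni post hoc test against vehicle.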

[35] = CSF to plasma permeability coefficient, Kp of the compound in Sprague-Dawley rat at 30 mg/kg, ip measured at 1 hr post dose by LC/MS/MS analysis; format: ADME, organism-based; procedure, shortened: as §3
[36] = Volume of distribution at steady state in Sprague-Dawley rat at 0.2 mg/kg, iv or 10 mg/kg, po measured up to 24 hrs by LC-MS/MS analysis; format: ADME, organism-based; conditions: in vivo; procedure, shortened: as §2
[37] = Ratio of drug level in Sprague-Dawley rat cerebrospinal fluid at 30 mg/kg, ip measured at 1 hr post dose by LC/MS/MS analysis to Negative allosteric modulation of rat mGlu7 receptor expressed in HEK cells harboring Ga15; format: ADME, organism-based; conditions: in vivo
[38] = tested on: Mus musculus; test: Anxiolytic-like activity in C57Bl/6J mouse assessed as increase in total time spent in the light side of the chamber at 15 mg/kg, ip measured during 10-min testing period; format: functional, organism-based
Procedure, shortened: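 Mouse light/dark box anxiety model; single ip dose with a 1 h treatment time before testing. Read-out is total time spent in the light side of the chamber versus vehicle-treated controls. Groups compared by one-way ANOVA with Dunnett's post hoc test; all data points screened with Grubb's outlier test.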

Sequence of Metabotropic glutamate receptor 7 (P35400 whole entry): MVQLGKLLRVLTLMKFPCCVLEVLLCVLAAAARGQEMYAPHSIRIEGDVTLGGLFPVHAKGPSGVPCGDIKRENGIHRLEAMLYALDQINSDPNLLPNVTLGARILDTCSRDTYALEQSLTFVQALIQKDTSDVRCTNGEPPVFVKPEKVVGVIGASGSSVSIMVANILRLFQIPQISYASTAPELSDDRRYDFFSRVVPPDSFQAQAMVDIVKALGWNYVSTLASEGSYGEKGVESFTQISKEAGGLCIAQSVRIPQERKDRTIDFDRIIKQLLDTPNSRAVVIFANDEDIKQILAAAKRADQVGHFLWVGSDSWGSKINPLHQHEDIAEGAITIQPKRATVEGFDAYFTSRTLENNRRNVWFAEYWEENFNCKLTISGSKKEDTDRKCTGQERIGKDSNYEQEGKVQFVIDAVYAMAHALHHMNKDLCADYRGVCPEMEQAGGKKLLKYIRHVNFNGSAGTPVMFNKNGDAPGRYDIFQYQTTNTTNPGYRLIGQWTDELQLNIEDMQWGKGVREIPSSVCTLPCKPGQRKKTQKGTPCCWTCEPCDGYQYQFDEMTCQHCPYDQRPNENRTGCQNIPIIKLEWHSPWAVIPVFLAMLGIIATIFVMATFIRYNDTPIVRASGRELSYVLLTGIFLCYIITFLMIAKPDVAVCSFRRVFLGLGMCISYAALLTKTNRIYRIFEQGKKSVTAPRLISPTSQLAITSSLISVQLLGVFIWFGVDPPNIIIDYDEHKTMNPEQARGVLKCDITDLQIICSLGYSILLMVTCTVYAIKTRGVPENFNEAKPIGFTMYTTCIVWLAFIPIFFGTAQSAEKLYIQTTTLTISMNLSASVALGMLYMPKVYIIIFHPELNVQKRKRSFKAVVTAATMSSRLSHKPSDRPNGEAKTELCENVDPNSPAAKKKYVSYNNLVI
Sequence of Metabotropic glutamate receptor 3 (Q14832 whole entry): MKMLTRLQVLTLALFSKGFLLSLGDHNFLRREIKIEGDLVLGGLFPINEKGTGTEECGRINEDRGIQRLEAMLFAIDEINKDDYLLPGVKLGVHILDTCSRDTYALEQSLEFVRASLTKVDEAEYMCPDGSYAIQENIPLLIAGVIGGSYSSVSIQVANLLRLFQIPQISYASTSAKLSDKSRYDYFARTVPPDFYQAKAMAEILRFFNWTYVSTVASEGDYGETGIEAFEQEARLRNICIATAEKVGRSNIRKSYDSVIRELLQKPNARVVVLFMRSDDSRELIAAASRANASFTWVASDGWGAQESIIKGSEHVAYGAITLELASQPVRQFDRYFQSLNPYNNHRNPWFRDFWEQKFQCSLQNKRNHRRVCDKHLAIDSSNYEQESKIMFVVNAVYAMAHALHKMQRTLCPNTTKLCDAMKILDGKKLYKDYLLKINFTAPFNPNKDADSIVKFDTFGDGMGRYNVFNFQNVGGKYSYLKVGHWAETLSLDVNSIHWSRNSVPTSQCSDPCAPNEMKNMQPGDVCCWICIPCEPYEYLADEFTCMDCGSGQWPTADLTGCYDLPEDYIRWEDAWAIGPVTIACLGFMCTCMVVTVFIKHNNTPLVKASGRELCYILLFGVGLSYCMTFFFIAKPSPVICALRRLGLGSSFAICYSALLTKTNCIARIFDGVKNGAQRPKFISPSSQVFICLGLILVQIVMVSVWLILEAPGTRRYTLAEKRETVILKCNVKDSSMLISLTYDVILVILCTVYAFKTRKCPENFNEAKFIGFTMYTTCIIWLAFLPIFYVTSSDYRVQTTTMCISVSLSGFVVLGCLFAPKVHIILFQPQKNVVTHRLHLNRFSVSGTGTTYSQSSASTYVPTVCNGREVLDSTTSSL
Sequence of Metabotropic glutamate receptor 8 (O00222 whole entry): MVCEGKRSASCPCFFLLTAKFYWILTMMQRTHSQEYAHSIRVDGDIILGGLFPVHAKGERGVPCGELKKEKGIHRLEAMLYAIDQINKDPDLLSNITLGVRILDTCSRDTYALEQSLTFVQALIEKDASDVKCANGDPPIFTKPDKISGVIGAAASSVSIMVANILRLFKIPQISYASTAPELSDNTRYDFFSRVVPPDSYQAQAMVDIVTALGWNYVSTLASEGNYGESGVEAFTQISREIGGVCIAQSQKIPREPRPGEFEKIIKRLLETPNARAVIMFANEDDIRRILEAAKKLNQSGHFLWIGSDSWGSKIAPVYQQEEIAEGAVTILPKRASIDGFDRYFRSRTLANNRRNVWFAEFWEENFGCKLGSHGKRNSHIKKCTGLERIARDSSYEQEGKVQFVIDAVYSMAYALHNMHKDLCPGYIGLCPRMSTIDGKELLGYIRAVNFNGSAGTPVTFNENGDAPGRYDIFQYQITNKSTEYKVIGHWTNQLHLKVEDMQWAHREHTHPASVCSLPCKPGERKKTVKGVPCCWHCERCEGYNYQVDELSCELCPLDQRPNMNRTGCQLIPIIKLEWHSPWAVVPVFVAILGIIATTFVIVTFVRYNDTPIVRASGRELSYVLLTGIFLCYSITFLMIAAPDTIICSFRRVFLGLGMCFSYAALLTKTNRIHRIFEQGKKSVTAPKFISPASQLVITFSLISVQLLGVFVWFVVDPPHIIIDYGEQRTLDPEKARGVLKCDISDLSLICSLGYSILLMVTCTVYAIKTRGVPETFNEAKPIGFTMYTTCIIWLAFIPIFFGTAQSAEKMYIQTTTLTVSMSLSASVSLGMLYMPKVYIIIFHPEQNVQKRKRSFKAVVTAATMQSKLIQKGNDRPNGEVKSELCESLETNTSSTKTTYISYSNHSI
Sequence of Metabotropic glutamate receptor 6 (O15303 whole entry): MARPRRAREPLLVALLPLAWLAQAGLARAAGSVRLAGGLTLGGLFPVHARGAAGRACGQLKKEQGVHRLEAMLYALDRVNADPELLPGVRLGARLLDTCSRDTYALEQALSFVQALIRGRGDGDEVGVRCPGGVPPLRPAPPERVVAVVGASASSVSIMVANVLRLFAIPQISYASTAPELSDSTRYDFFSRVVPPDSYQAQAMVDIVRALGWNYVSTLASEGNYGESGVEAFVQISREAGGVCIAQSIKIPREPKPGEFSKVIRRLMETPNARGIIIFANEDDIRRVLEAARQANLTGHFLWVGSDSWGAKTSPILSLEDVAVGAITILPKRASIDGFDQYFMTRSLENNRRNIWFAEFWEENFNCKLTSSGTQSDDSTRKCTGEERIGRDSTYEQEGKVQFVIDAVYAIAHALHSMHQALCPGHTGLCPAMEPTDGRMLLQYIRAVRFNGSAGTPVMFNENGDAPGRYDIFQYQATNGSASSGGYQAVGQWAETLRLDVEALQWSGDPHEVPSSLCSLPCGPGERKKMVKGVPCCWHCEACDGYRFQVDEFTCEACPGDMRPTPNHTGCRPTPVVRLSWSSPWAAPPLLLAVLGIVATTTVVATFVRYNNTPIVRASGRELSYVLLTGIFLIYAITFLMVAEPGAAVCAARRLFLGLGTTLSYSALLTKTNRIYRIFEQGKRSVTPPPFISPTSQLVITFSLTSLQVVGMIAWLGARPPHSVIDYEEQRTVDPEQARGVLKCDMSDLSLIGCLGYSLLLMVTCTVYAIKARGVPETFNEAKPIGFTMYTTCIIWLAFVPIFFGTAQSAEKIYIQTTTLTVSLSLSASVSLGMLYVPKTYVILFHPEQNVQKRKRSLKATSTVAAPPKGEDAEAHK
Sequence of 5-hydroxytryptamine receptor 2B (Homo sapiens) (P41595 whole entry): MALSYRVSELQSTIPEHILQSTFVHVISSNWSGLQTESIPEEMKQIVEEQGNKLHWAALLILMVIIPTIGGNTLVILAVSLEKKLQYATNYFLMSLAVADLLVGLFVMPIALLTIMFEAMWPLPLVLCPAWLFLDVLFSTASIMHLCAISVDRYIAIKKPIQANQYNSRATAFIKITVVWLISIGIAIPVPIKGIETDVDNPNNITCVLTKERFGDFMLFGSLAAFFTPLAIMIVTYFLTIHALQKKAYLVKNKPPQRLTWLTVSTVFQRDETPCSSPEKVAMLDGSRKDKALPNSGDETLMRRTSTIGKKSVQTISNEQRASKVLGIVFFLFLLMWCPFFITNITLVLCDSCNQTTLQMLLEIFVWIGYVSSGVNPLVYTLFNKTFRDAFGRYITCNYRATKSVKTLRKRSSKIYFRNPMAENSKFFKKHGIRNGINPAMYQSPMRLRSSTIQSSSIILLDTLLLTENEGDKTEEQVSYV
Sequence of Metabotropic glutamate receptor 4 (Q14833 whole entry): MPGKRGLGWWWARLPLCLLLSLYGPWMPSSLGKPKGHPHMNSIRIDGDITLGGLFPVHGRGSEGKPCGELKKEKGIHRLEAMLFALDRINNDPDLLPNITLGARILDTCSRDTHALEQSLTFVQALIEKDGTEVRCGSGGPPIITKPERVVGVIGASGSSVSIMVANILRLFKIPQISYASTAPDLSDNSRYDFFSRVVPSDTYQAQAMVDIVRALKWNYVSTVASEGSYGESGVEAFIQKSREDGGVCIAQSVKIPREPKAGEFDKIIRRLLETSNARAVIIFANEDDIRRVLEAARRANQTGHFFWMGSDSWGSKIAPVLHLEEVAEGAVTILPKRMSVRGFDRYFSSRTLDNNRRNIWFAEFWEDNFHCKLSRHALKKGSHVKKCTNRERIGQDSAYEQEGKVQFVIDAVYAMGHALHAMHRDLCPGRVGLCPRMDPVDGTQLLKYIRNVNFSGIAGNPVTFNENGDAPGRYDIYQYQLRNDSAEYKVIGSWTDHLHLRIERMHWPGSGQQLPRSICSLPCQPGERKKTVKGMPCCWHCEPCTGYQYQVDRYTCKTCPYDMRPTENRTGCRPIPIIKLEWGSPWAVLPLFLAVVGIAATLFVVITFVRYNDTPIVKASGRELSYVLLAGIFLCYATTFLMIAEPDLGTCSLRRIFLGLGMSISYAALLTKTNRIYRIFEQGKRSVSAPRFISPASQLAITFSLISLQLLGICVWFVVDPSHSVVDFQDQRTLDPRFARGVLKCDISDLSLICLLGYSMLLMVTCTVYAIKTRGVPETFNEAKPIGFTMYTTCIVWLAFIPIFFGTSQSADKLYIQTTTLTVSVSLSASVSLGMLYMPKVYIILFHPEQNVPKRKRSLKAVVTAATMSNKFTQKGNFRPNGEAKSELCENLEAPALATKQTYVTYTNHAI

SMILES: COc1ccc(CCCNc2cc(Cl)ccc2-n2cncn2)cc1OC
- IC50 [1]: > 10 µM

SMILES: COc1cc(C(=O)Nc2cc(OC(F)(F)F)ccc2-n2cncn2)ccc1OCc1ccccc1
- IC50 [1]: 3.1 µM

SMILES: COc1cc(F)c(CCCNc2cc(OC(F)(F)F)ccc2-n2cncn2)cc1OC
- fraction unbound at 24 h [2]: < 0.003
- fraction unbound at 24 h [3]: 0.01 to 0.03
- IC50 [1]: 1.3 µM

SMILES: COc1cc(C(=O)Nc2cc(OC(F)(F)F)ccc2-n2cncn2)ccc1OCC1CCC1
- IC50 [1]: 1.4 µM

SMILES: COc1cc(F)c(OCCNc2cc(OC(F)(F)F)ccc2-n2cncn2)cc1OC
- fraction unbound at 24 h [2]: < 0.003
- fraction unbound at 24 h [3]: 0.01 to 0.03
- IC50 [1]: 1.2 µM

SMILES: COc1cc(F)c(OCCNc2cc(Cl)ccc2-n2cncn2)cc1OC
- IC50 [1]: > 10 µM

SMILES: COc1ccc(CNc2cc(Cl)ccc2-n2cncn2)cc1OC
- IC50 [1]: 7.9 µM

SMILES: COc1cc(C(=O)Nc2cc(OC(F)(F)F)ccc2-n2cncn2)ccc1OCC1CCCC1
- IC50 [1]: 2.8 µM

SMILES: COc1cc(C(=O)Nc2cc(OC(F)(F)F)ccc2-n2cncn2)ccc1OCC1CC1
- K(p,uu,brain) [4]: 0.75
- fraction unbound at 24 h [5]: 0.026
- Drug uptake(free) [6]: 3.4 nM
- IC50 [7]: > 10 µM
- IC50 [8]: > 10 µM
- F [9]: 74.9%
- K(p,uu,brain) [10]: 0.38
- concentration at 24 h [11]: 375 nM
- concentration at 1 h [12]: 745 nM
- Activity [13]: Active
- Kp [14]: 2.35
- IC50 [15]: > 10 µM
- IC50 [16]: > 10 µM
- Drug uptake(free) [17]: 6.4 nM
- concentration at 1 h [18]: 598 nM
- IC50 [19]: > 10 µM
- Kp [20]: 1.24
- t1/2 [21]: 40 min
- Cp(f) [22]: 16.7 nM
- IC50 [23]: > 10 µM
- concentration at 1 h [24]: 883 nM
- concentration at 1 h [25]: 303 nM
- IC50 [26]: > 10 µM
- Activity [27]: Active
- Activity [28]: Active
- concentration at 1 h [29]: 1300 nM
- fraction unbound at 24 h [2]: 0.009
- Activity [30]: Toxic
- Ratio [31]: 2.5
- Activity [32]: > 50%
- Fu ([3]; in vivo, 24 h): 0.028
- IC50 [1]: 0.35 µM
- fraction unbound at 24 h [33]: 0.009
- minimal effective dose [34]: 3 mg/kg
- Kp [35]: 2.15
- Vdss [36]: 1.9 L/kg
- Ratio [37]: 3.8

SMILES: COc1cc(F)c(CCCNc2cc(Cl)ccc2-n2cncn2)cc1OC
- IC50 [1]: > 10 µM

SMILES: COc1cc(C(=O)Nc2cc(OC(F)(F)F)ccc2-n2cncn2)ccc1OCC(F)(F)F
- IC50 [1]: > 30 µM

SMILES: CNCCC(Oc1ccc(C(F)(F)F)cc1)c1ccccc1 (centres undefined)
- Activity [38]: Active

SMILES: COc1ccc(CCCNc2cc(OC(F)(F)F)ccc2-n2cncn2)cc1OC
- fraction unbound at 24 h [2]: < 0.003
- fraction unbound at 24 h [3]: 0.01 to 0.03
- IC50 [1]: 1.6 µM

SMILES: COc1cc(C(=O)Nc2cc(OC(F)(F)F)ccc2-n2cncn2)ccc1OCC(C)C
- IC50 [1]: 1.2 µM

SMILES: COc1ccc(CNc2cc(OC(F)(F)F)ccc2-n2cncn2)cc1OC
- fraction unbound at 24 h [2]: < 0.003
- fraction unbound at 24 h [3]: 0.01 to 0.03
- IC50 [1]: 5.9 µM
